Reference: ChEMBL document CHEMBL1153572, “Synthesis and antinociceptive activity of capsinoid derivatives” (Eur J Med Chem, 2009)

Experiments:
Mus musculus [1] = species: Mus musculus; assay: Toxicity in KM mouse assessed as number of protective movements for 30 mins by wiping test; assay type: organism-based; settings: in vivo, 0.5 h
In short: (§1)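 Eye-drop test. Twofold dilutions were dropped into the right eye, with vehicle in the left eye as control. Protective movements (scratching, wiping the eye with the foreleg) were counted for 30 min. Six animals per concentration, half male and half female. A dose–response curve was built from group means, and MPP was taken as the concentration giving 32 scratches.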

Mus musculus [2] = assay: Antinociceptive activity against acetic acid-induced writhing in sc dosed KM mouse for 30 mins; assay type: functional; settings: 0.5 h
In short: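 Mice, half male and half female, 8 per group, in cages at 23 ± 2 °C, 40–60% humidity and a 12 h light/dark cycle. Compounds were dissolved in 10% Tween-80 (aq) as twofold serial dilutions and given sc as a single 0.2 mL dose, with vehicle control. After 20 min, 0.2 mL of 0.7% acetic acid was given ip. Writhes were counted for 30 min. ED50 reported with 95% C.L.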

Mus musculus [3] = assay: Antinociceptive activity against acetic acid-induced writhing in sc dosed KM mouse for 30 mins relative to indomethacin; assay type: functional
In short: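 Writhing ED50 from sc dosing (8 mice per group, 10% Tween-80 vehicle, 0.7% acetic acid ip 20 min after dosing, writhes counted for 30 min) expressed as a potency ratio relative to indomethacin run in parallel.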

Mus musculus [4] = species: Mus musculus; assay: Toxicity in KM mouse assessed as moderate pain producing potency for 30 mins by wiping test; assay type: organism-based; settings: in vivo, 0.5 h; in short: as §1
Mus musculus [5] = species: Mus musculus; assay: Toxicity in KM mouse assessed as relative pungent potency for 30 mins by wiping test relative to capsaicin; assay type: organism-based; settings: in vivo, 0.5 h
In short: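 RPP was derived from MPP values read off the eye-drop dose–response curve (movements counted for 30 min, 6 animals per concentration). It was scaled to the pain-producing potency of capsaicin, set as 1000.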

Compound	Activity (Mus musculus [1])	ED50 (Mus musculus [2])	Ratio (Mus musculus [3])	Activity (Mus musculus [4])	Activity (Mus musculus [5])
CCCCCCCCCC(=O)OCc1ccc(OCCCCCC)c(OC)c1	11	1.84 mg/kg	5.89	Non-toxic	Non-toxic
CCCCCCCCCC(=O)OCc1ccc(OCCCC)c(OC)c1	8	3.16 mg/kg	3.19	Non-toxic	Non-toxic
CCCCCCCCCC(=O)OCc1ccc(OCC)c(OC)c1	4	3.92 mg/kg	2.57	Non-toxic	Non-toxic
COc1cc(CNC(=O)CCCC/C=C/C(C)C)ccc1O [CAPSAICIN]				0.099 mg/mL	
COc1ccc2c(c1)c(CC(=O)O)c(C)n2C(=O)c1ccc(Cl)cc1 [INDOMETHACIN]			1		
CCCCCCCC(=O)OCc1ccc(O)c(OC)c1 [VANILLYL CAPRYLATE]	28	12.6 mg/kg	0.8	Non-toxic	Non-toxic
CCCCCCCCCC(=O)OCc1ccc(O)c(OC)c1 [VANILLYL DECANOATE]	25	15.6 mg/kg	0.65	Non-toxic	Non-toxic
CCCCCCCCCCCC(=O)OCc1ccc(O)c(OC)c1 [VANILLYL LAURATE]	22	19.4 mg/kg	0.52	Non-toxic	Non-toxic
